# In ChEMBL document CHEMBL3608306, “Design, synthesis and evaluation of new GEQ derivatives as inhibitors of InhA enzyme and Mycobacterium tuberculosis growth” (Eur J Med Chem, 2015):
# How the values were obtained:
# [1] = Inhibition of Mycobacterium tuberculosis His6-tagged InhA expressed in Escherichia coli BL21 using 2-trans-dodecenoyl-CoA as substrate assessed as conversion of NADH to NAD+
# In short: (§1)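 Triplicate NADH-dependent reduction of the substrate analogue 2-trans-dodecenoyl-CoA by InhA, with NADH oxidation to NAD+ followed as the fall in absorbance at 340 nm. Percent inhibition was screened at 50 µM, or at 10 µM where solubility limited. IC50 came from 4-parameter curve fits of at least six concentrations.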
# [2] = system: Mycobacterium tuberculosis; test: Inhibition of Mycobacterium tuberculosis His6-tagged InhA expressed in Escherichia coli BL21 using 2-trans-dodecenoyl-CoA as substrate assessed as conversion of NADH to NAD+ at 10 uM relative to control; in short: as §1
# [3] = system: Mycobacterium tuberculosis; test: Inhibition of Mycobacterium tuberculosis His6-tagged InhA expressed in Escherichia coli BL21 using 2-trans-dodecenoyl-CoA as substrate assessed as conversion of NADH to NAD+ at 50 uM relative to control; in short: as §1
# [4] = system: Mycobacterium tuberculosis; test: Antimycobacterial activity against Mycobacterium tuberculosis H37Rv after 21 days by microbroth dilution method; type: functional
# [5] = system: Mycobacterium tuberculosis; test: Antimycobacterial activity against Mycobacterium tuberculosis by CFU counting method; type: functional
# [6] = system: Mycobacterium tuberculosis; test: Antimycobacterial activity against Mycobacterium tuberculosis by Alamar blue assay; type: functional
# [7] = system: Mycobacterium tuberculosis; test: Ratio of MIC for Mycobacterium tuberculosis H37Rv in absence of verapamil to MIC for Mycobacterium tuberculosis H37Rv in presence of verapamil; type: functional
# [8] = system: Mycobacterium tuberculosis; test: Ratio of MIC for Mycobacterium tuberculosis H37Rv in absence of CCCP to MIC for Mycobacterium tuberculosis H37Rv in presence of CCCP; type: functional
# [9] = system: Mycobacterium tuberculosis; test: Antimycobacterial activity against Mycobacterium tuberculosis H37Rv after 21 days by microbroth dilution method in presence of 40 ug/ml efflux pump inhibitor verapamil; type: functional; settings: 504 h
# [10] = system: Mycobacterium tuberculosis; test: Antimycobacterial activity against Mycobacterium tuberculosis H37Rv after 21 days by microbroth dilution method in presence of 7.5 ug/ml efflux pump inhibitor CCCP; type: functional; settings: 504 h
# [11] = system: Mycobacterium tuberculosis; test: Antimycobacterial activity against Mycobacterium tuberculosis H37Rv after 21 days by microbroth dilution method in presence of 3 ug/ml efflux pump inhibitor reserpine; type: functional; settings: 504 h
# [12] = system: Mycobacterium tuberculosis; test: Ratio of MIC for Mycobacterium tuberculosis H37Rv in absence of reserpine to MIC for Mycobacterium tuberculosis H37Rv in presence of reserpine; type: functional
# [13] = system: Mycobacterium tuberculosis; test: Inhibition of Mycobacterium tuberculosis His6-tagged InhA expressed in Escherichia coli BL21 using 2-trans-dodecenoyl-CoA as substrate assessed as conversion of NADH to NAD+ at 250 nM relative to control
# In short: (§2)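 Chirally separated enantiomers were tested for InhA inhibition at 5 µM or 250 nM, run in triplicate. The assay used 2-trans-dodecenoyl-CoA substrate and NADH, read as the decrease in absorbance at 340 nm from NADH oxidation to NAD+. IC50 came from 4-parameter fits of at least six points.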
# [14] = system: Mycobacterium tuberculosis; test: Inhibition of Mycobacterium tuberculosis His6-tagged InhA expressed in Escherichia coli BL21 using 2-trans-dodecenoyl-CoA as substrate assessed as conversion of NADH to NAD+ at 5 uM relative to control; in short: as §2
# [15] = Mycobacterium tuberculosis, H37Rv, 504 h, read-out: MIC
Structure (SMILES),IC50 [1] [nM],inhibition [2] [%],inhibition [3] [%],"MIC [4, 15] [µM]",further results
O=C(Nc1ccccc1)N1CCN(C2c3ccccc3-c3ccccc32)CC1,1180,79,84,> 27.1,
O=C(c1ccc2[nH]ccc2c1)N1CCN(C2c3ccccc3-c3ccccc32)CC1,860,81,87,50.1,MIC [5]: > 125 µM; MIC [6]: > 125 µM; Ratio [7]: >4; Ratio [8]: >4; MIC [9]: < 12.7 µM; MIC [10]: < 12.7 µM; MIC [11]: 25.4 µM
O=C(c1ccccc1)N1CCN(C2c3ccccc3-c3ccccc32)CC1,490,94,94,14.1,Ratio [8]: >5; MIC [9]: 56.5 µM; MIC [10]: < 3.5 µM; MIC [11]: 56.5 µM
O=S(=O)(c1ccccc1)N1CCN(C2c3ccccc3-c3ccccc32)CC1,,,12,> 25.6,
c1ccc2c(c1)-c1ccccc1C2N1CCNCC1,,,7,> 39.9,
CCCCC(=O)N1CCN(C2c3ccccc3-c3ccccc32)CC1,,45,75,29.9,
CCCCCCCCC(=O)N1CCN(C2c3ccccc3-c3ccccc32)CC1,,22,47,12.8,
S=C(c1ccccc1)N1CCN(C2c3ccccc3-c3ccccc32)CC1,,,31,13.5,
S=C(Nc1ccccc1)N1CCN(C2c3ccccc3-c3ccccc32)CC1,,32,57,> 25.9,
CCCCNC(=O)N1CCN(C2c3ccccc3-c3ccccc32)CC1,,42,68,14.3,
CCCCCCCCNC(=O)N1CCN(C2c3ccccc3-c3ccccc32)CC1,,,34,> 24.7,
O=C(Nc1ccc([N+](=O)[O-])cc1)N1CCN(C2c3ccccc3-c3ccccc32)CC1,,,33,12.1,
O=C(c1ccccc1)N1CCC(C2c3ccccc3-c3ccccc32)CC1,940,88,93,28.3,
O=C1CN(C2c3ccccc3-c3ccccc32)CCN1C(=O)c1ccccc1,,,26,> 27.1,
[O-][S+](c1ccccc1)N1CCN(C2c3ccccc3-c3ccccc32)CC1 (racemic),,,14,> 26.7,
CP(=O)(c1ccccc1)N1CCN(C2c3ccccc3-c3ccccc32)CC1 (racemic),,,17,> 24.7,
COP(=O)(c1ccccc1)N1CCN(C2c3ccccc3-c3ccccc32)CC1 (racemic),,,17,> 25.7,
CCCCCCc1ccc2c(c1)C(N1CCN(C(=O)c3ccccc3)CC1)c1ccccc1-2 (racemic),,45,48,22.8,
CCCCCCCCc1ccc2c(c1)C(N1CCN(C(=O)c3ccccc3)CC1)c1ccccc1-2 (racemic),,27,54,> 21.4,

Structure (SMILES),IC50 [1] [nM],inhibition [2] [%],inhibition [3] [%],"MIC [4, 15] [µM]",further results
CCCCCCc1ccc2c(c1)-c1ccccc1C2N1CCN(C(=O)c2ccccc2)CC1 (racemic),1000,52,60,22.8,
COc1ccc2c(c1)-c1ccccc1C2N1CCN(C(=O)c2ccccc2)CC1 (racemic) [listing 1 of 2 here],2690,,,26,
CCCOc1ccc2c(c1)-c1ccccc1C2N1CCN(C(=O)c2ccccc2)CC1 (racemic),1010,84,91,24.2,
CCCCCCOc1ccc2c(c1)-c1ccccc1C2N1CCN(C(=O)c2ccccc2)CC1 (racemic) [listing 1 of 2 here],200,,,22,
CCCOc1ccc2c(c1)C(N1CCN(C(=O)c3ccccc3)CC1)c1ccccc1-2 (racemic),1300,83,88,> 24.2,
O=C(c1ccccc1)N1CCN(C2c3ccccc3-c3cc(OCc4ccccc4)ccc32)CC1 (racemic),1000,57,63,> 21.7,
CCCCCCOc1ccc2c(c1)-c1ccccc1C2C1CCN(C(=O)c2ccccc2)CC1 (racemic),1050,71,64,88.2,Ratio [12]: 4; Ratio [7]: 2; MIC [9]: 44.1 µM; MIC [11]: 22.1 µM
CCCCCCOc1ccc2c(c1)-c1ccccc1C2N1CCN(C(=O)c2ccccc2)CC1 (racemic) [listing 2 of 2 here],,70,79,,inhibition [13]: 53%
COc1ccc2c(c1)-c1ccccc1C2N1CCN(C(=O)c2ccccc2)CC1 (racemic) [listing 2 of 2 here],,74,92,,inhibition [14]: 60%
"CCCCCCOc1ccc2c(c1)-c1ccccc1C2N1CCN(C(=O)c2ccccc2)CC1 (single isomer, unassigned) [listing 1 of 2 here]",,,,,MIC [4]: >22 µM
"CCCCCCOc1ccc2c(c1)-c1ccccc1C2N1CCN(C(=O)c2ccccc2)CC1 (single isomer, unassigned) [listing 2 of 2 here]",,,,,inhibition [13]: 0%
"COc1ccc2c(c1)-c1ccccc1C2N1CCN(C(=O)c2ccccc2)CC1 (single isomer, unassigned; enantiomer 1) [listing 1 of 2 here]",,,,,MIC [4]: >26 µM
"COc1ccc2c(c1)-c1ccccc1C2N1CCN(C(=O)c2ccccc2)CC1 (single isomer, unassigned; enantiomer 1) [listing 2 of 2 here]",,,,,inhibition [14]: 11%
"CCCCCCOc1ccc2c(c1)-c1ccccc1C2N1CCN(C(=O)c2ccccc2)CC1 (single isomer, unassigned; enantiomer 2) [listing 1 of 2 here]",102,,,,Ratio [12]: >4; Ratio [8]: >4; MIC [9]: 11 µM; MIC [10]: < 2.7 µM; MIC [4]: 11 µM; MIC [11]: < 2.7 µM
"CCCCCCOc1ccc2c(c1)-c1ccccc1C2N1CCN(C(=O)c2ccccc2)CC1 (single isomer, unassigned; enantiomer 2) [listing 2 of 2 here]",,,,,inhibition [13]: 71%
COc1ccc2c(c1)-c1ccccc1C2N1CCN(C(=O)c2ccccc2)CC1 (stereo in doubt; 31b) [listing 1 of 2 here],2070,,,,
COc1ccc2c(c1)-c1ccccc1C2N1CCN(C(=O)c2ccccc2)CC1 (stereo in doubt; 31b) [listing 2 of 2 here],,,,,inhibition [14]: 68%
NNC(=O)c1ccncc1 [ISONIAZID],,,,0.4,
